Screens: PubChem BioAssay, several laboratories
UPR CHOP act = apoptotic UPR (CHOP) activation; CHO-CHOP luciferase reporter, luminescence; percent of tunicamycin response over DMSO baseline; activation, % at 10 µM; 330,000 tested, 0.34% active;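 active = at 10 µM dose, activation of 40% or more, normalized to positive control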;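 also: 100% = tunicamycin at 10 µg/mL and 0% = DMSO alone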
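Material: CHO-CHOP cells, stable luciferase reporter of PERK-eIF2a-CHOP signalling; quantity: 500 reporter cells seeded per well; buffer or medium: F12 medium containing 10% fetal bovine serum; compound: one dose, 10 µM in 0.5% DMSO; incubation: 6 h compound treatment, 37 °C; measured by: Steady-Glo luciferase luminescence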
T cruzi repl = T. cruzi replication inhibition; T. cruzi beta-gal in NIH3T3, luminescence, 90 h; inhibition, % (test concentration not listed); 300,000 tested, 1.4% active;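 active = mean inhibition across valid replicates above about 55%, limit read from the data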;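 also: signal also drops with host cell toxicity which is not excluded here; 0% = plate median of DMSO wells and 100% = zero luminescence signal; higher percent means less beta-gal luminescence so fewer parasites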
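System: mouse NIH/3T3 fibroblasts infected with β-gal-expressing T. cruzi Tulahuen C4 / Input: NIH/3T3 cells, 5,000 per well / Buffer or medium: Low-serum DMEM with 2% FBS / Probe or stimulus: 5000 reporter trypomastigotes per well / Schedule: ≥90 h infection period, 3 h prior cell attachment / Measured by: GalScreen luminescence, 60 min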
XBP1 UPR activ = adaptive UPR (XBP1) activation | CHO-XBP1 luciferase reporter, IRE1-XBP1 UPR activation, luminescence; percent of tunicamycin response, DMSO as zero | activation, % at 20 µM | 330,000 tested, 0.33% active;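 active = versus positive control, 20 µM dose yields 30% or more activation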;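 also: 100% = tunicamycin at 10 µg/mL and 0% = DMSO only wells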
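assay system = CHO-XBP1 luciferase reporter cells | amount = 1000 cells/well | buffer or medium = F12 plus 10% FBS | compound dosing = single point, 20 µM final compound, 1% DMSO | incubation = 16-18 h cell attachment at 37 °C, then 6 h compound exposure | detection = Steady-Glo luminescence read | controls = tunicamycin 10 µg/mL and vehicle-only wells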
Beta apoptosis = beta cell apoptosis inhibition | INS-1E cytokine-induced death, ATP luminescence, 48 h; percent of positive-control rescue, neutral wells zero | protection from apoptosis, % (test concentration not listed) | 300,000 tested, 0.8% active;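 active = Every replicate reaches about 75%, or at least half do and their mean reaches it too, limit read from the data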;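 also: 0% = cytokine-treated negative control wells and 100% = positive control rescue; higher means more ATP so stronger rescue from cytokine killing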
Mdm2 MdmX PPI = inhibitors of human Mdm2/MdmX interaction; O15151+Q00987; SaOS-2 split-luciferase Mdm2/MdmX complementation, luminescence; inhibition, % at 8 µM; 330,000 tested, 3% active;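 active = inhibition of at least 50% at 8 µM in the primary screen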
Target sequence (O15151 whole entry, looked up): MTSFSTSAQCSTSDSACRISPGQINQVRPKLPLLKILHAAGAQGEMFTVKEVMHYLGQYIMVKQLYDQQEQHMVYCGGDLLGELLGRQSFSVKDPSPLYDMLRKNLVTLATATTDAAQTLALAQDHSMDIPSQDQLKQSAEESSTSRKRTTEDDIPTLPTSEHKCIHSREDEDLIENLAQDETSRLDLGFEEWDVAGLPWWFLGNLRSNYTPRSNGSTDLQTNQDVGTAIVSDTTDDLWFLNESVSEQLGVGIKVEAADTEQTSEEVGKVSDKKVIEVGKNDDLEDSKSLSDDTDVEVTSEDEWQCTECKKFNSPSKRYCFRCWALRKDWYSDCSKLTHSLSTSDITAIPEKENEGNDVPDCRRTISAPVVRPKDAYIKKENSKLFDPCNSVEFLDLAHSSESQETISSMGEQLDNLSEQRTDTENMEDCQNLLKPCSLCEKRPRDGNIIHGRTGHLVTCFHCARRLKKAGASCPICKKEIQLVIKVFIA
Target sequence (Q00987 whole entry, looked up): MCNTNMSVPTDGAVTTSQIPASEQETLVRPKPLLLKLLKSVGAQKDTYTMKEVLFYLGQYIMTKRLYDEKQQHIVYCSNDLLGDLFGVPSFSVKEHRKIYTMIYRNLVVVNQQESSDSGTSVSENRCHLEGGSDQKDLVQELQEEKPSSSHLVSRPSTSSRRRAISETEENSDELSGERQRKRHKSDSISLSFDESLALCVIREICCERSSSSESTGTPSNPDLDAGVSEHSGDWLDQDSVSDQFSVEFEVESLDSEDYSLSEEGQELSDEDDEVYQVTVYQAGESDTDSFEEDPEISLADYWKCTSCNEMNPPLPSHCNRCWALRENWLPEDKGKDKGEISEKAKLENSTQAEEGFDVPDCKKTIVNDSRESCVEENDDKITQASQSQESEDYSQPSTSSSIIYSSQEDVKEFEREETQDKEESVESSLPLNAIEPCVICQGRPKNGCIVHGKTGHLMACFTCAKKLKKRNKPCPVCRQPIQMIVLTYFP
CSC inhib = cancer stem cell inhibition; cancer stem cell-like cells viability, luminescence; inhibition, % at 7.5 µM; 300,000 tested, 1.1% active; AID 2717; in the data active = inhibition above about 75%; tested in HMLE shEcad cells
Mdm2 MdmX conf = human Mdm2/MdmX binding inhibition, confirmed; shares compounds with Mdm2 MdmX PPI; 10,000 tested, 55% active; AID 489028; luminescent assay; inhibition, % at 8 µM; in the data active = inhibition above about 40%
FLuc counter = counter-screen for Mdm2/MdmX inhibitors: full-length luciferase; shares compounds with Mdm2 MdmX PPI; SaOS-2 full-length luciferase counterscreen, luminescence; inhibition, % at 8 µM; 6,200 tested, 77% active;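 active = mean inhibition at 8 µM reaching about 37%, which flags the compound as non-specific, limit read from the data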;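 also: p53-null SaOS-2 cells with luciferase driven by a doxycycline-inducible promoter; compound on cells about two nights before reading with doxycycline added after day one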
* marks the source's active call; other numbers are inactive results; ? = inconclusive; · = no result shown. In the library only some 5% were active in any assay of this set; here they are far more common.

SMILES	UPR CHOP act	T cruzi repl	XBP1 UPR activ	Beta apoptosis	Mdm2 MdmX PPI	CSC inhib	Mdm2 MdmX conf	FLuc counter
O=S1(=O)C=C(Sc2nc3cc(Cl)ccc3o2)c2ccccc21	-9	65*	-5	-12	97*	9	96*	51*
O=C(CNC(=O)c1ccccc1O)N/N=C/c1cc(Br)ccc1OC(=O)/C=C/c1ccco1	1	?	-5	89*	51*	-2	70*	41*
O=C(C1=C[C@H](c2ccc(C(F)(F)F)cc2)C[C@H](OCCCCO)O1)N1CCN(Cc2ccccc2)CC1	-1	48	-3	-1	30	-22	·	·
CN(C)c1ccc(CNC(=O)CCS(=O)(=O)c2ccc3c(c2)n(C)c(=O)c(=O)n3C)cc1	1	-13	-1	7	18	3	·	·
CC(C)(CNC(=O)C1c2ccccc2-c2ccccc21)N1CCOCC1	1	-12	-1	-4	-17	-4	·	·
CCCCSc1nnc2n(CCc3ccccc3)c(=O)c3c4c(sc3n12)COC(C)(C)C4	1	35	-6	26	55*	3	25	·
Nc1nc(CCl)nc(Nc2cccc3ccccc23)n1	35	70*	0	-6	97*	3	98*	61*
Cc1cccc(NC(=O)CCNC(=O)c2ccco2)c1	-2	-1	0	-3	0	-2	·	·
COc1ccc(CCN(C)C(=S)Nc2cccc(C)c2)cc1OC	1	-11	-5	-7	0	·	·	·
O=C(CCCN1C(=O)/C(=C/c2cccc(Br)c2)SC1=S)N1CCOCC1	2	-1	-2	-4	61*	-2	21	·
CCCCCn1c(=S)[nH]c2ncccc2c1=O	0	-4	1	1	32	-2	·	·
CC(=O)NC1=NN(C(C)=O)C(C)(c2ccccc2)S1 (stereo not drawn)	-1	-28	-2	·	60*	·	53*	53*
Cn1nnnc1Sc1ncnc2scc(-c3ccc[nH]3)c12	5	·	-3	-61	69*	41	47*	29
COc1ccc(NC(=O)C2CC3CCC2C3)c(OC)c1 (stereo not drawn)	1	2	-1	·	14	·	·	·
CN(C(=O)c1ccc2c(c1)OCO2)C1(C)CCS(=O)(=O)C1 (stereo not drawn)	1	-6	-2	-2	-6	-3	·	·
Cc1ccc(Nc2nnc(SCc3nc4ccccc4c(=O)[nH]3)s2)cc1	-1	-11	2	58	66*	-4	40*	17
CCCOc1cccc(NC(=O)c2c(-c3ccccc3)noc2C)c1	0	11	2	-5	-7	6	·	·
Oc1c(I)cc(Cl)c2cccnc12	0	-3	-1	7	92*	84*	58*	51*
Cc1ccccc1-c1nn(-c2ccc(F)cc2F)cc1CNC1CC1	0	13	1	-5	-27	·	·	·
CCn1c(SCC(=O)N2CCCCCC2)nc2c([nH]c3ccccc32)c1=O	-1	28	-1	12	6	-1	·	·
O=C(COC(=O)c1cc(=O)[nH]c2ccccc12)NC(=O)NC1CCCCC1	-1	-7	1	-4	-5	-1	·	·
COc1ccc(CNC(=O)C[C@H]2C[C@H](C(=O)N3CCOCC3)[C@@]3(CCC4CCCC4)c4[nH]c5cc(-c6ccco6)ccc5c4CCN3C2=O)cc1OC	3	·	4	·	53*	·	5	·
CCc1nc2c(c(=O)c3ccccc3n2C)c(=O)n1C1CCCCCC1	-4	-6	6	41	52*	34	76*	81*
COc1cc(OC)cc(-c2c(-c3ccc(F)cc3)c3cc(-c4ccc(OC)nc4)ccc3n2C)c1	0	·	5	4	52*	·	9	·
CCN1CCN(Cc2ccc(NC(=O)c3ccc(C)c(NC(=O)c4nccnc4N)c3)cc2C(F)(F)F)CC1	-2	19	-1	10	97*	39	64*	42*
SMILES	UPR CHOP act	T cruzi repl	XBP1 UPR activ	Beta apoptosis	Mdm2 MdmX PPI	CSC inhib	Mdm2 MdmX conf	FLuc counter
CCOC(=O)c1ccc(NC(=O)c2c(N)n(Cc3ccccc3)c(=O)[nH]c2=O)cc1	5	-11	11	53	96*	-1	31	·
CCC(C)(C)NC(=O)CN(Cc1ccc(F)cc1)C(=O)CCC(=O)Nc1ccccn1	0	14	3	-1	-13	1	·	·
CN(C(=O)c1cc2ccccc2oc1=O)C1(C)CCS(=O)(=O)C1 (stereo not drawn)	6	2	0	-2	10	-7	·	·
c1cncc(-c2nc(N3CCOCC3)c3c4c(sc3n2)CCC4)c1	1	15	2	6	8	7	·	·
C=CCn1c(O)c(N=NC(=S)Nc2ccccc2F)c2ccccc21	19	49	3	56	76*	2	57*	50*
Cn1c(-c2ccccc2)cc2onc(-c3ccccc3)c2c1=O	-6	·	-7	10	62*	6	38	113*
CC(C)Oc1ccc(C(=O)Nc2ccc(C(F)(F)F)n(C)c2=O)cc1	1	1	2	-3	-65	-3	·	·
O=C(NCCc1ccc(Cl)cc1)C(=O)c1c[nH]c2ccccc12	0	2	3	2	9	-7	·	·
Cc1nn(C(C)C(=O)NCCN2CCCCCC2)c(=O)c2nn(-c3ccccc3)c(C)c12 (stereo not drawn)	-1	-3	-1	-5	12	0	·	·
CC(=O)c1ccc(-c2ccc(C(=O)N(C)c3c(N)n(Cc4ccccc4)c(=O)[nH]c3=O)o2)cc1	2	-11	4	2	9	-7	·	·
CNC(=O)CN(c1cc(OCCOC)c(Cl)cc1Cl)S(=O)(=O)c1ccc(OC)cc1	0	5	-4	-1	57*	6	48*	79*
CC12CN3CC(C)(CN(C1)C3c1ccc(Br)cc1)C2=O (stereo not drawn)	-1	-26	-3	-10	9	2	·	·
O=C1CCN(S(=O)(=O)c2cc(C(F)(F)F)ccc2Cl)CC1	0	·	-3	-3	6	-9	·	·
CC1CCCC(NC(=S)Nc2ccc(SC(F)F)cc2)C1C (stereo not drawn)	-3	18	4	24	90*	?	9	·
COC(=O)[C@]1(C)N[C@H](CN(C)C(=O)c2ccc(C)cc2)[C@@H]2C(=O)N(Cc3ccccc3)C(=O)[C@@H]21	-1	·	2	-2	2	-3	·	·
COc1ccc(CSCC(=O)N/N=C/c2ccccc2O)cc1	-1	22	0	-10	57*	9	36	65*
Cc1ccc(C)c(Cn2nnc3c(=O)[nH]c(C(=O)NCc4ccco4)nc32)c1	0	8	-2	-1	-1	·	·	·
